Here are results for 19 compounds from ChEMBL document CHEMBL1132565 (J Med Chem, 1999).

A word on the half-life: it is how long it takes for the measured level to halve. The term IC50 denotes the concentration that inhibits the measured activity by half. The Ki is the equilibrium dissociation constant of an inhibitor or competing ligand from its target. Higher therefore signals weaker binding.

Active and inactive are the calls of the source. Bounds are passed on as bounds.

Data set [1] is described as follows: Half-life time of enzymatic breakdown in mouse brain. It counts as ADME. Summed up:
(§1)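 Methanol added to stop each sample, followed by centrifugation. Residual activity in the supernatant was bioassayed on GPI or MVD and expressed as % of time-0 recovery. Three experiments.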

Data set [2] is described as follows: Half-life time of enzymatic breakdown in mouse liver. It counts as ADME. Summed up: as §1
The species named for data set [3] is Cavia porcellus. The data set is described as follows: In vitro concentration required to inhibit electrically evoked twitch in isolated guinea pig ileum. It counts as functional. Summed up:
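Myenteric plexus-longitudinal muscle strips from male guinea pig small intestine, field-stimulated with supramaximal bipolar rectangular pulses. Inhibition of the electrically evoked twitch measured. IC50 taken from concentration-response curves, at least six tissues.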

The species named for data set [4] is Mus musculus. Description: In vitro concentration required to inhibit electrically evoked twitch in isolated mouse vas deferens. It counts as functional. In outline:
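Mouse vas deferens field-stimulated with supramaximal bipolar rectangular pulses. Inhibition of the electrically evoked twitch measured. IC50 taken from concentration-response curves, at least six tissues.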

Data set [5] deals with Mu-type opioid receptor (Mus musculus, UniProt P42866). Description: Displacement of [3H]-DAGO from Opioid receptor mu 1 of adult male mouse brain. The data set is classed as tissue-based. In outline:
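Crude membranes from adult male Albino Swiss mouse brain, pre-incubated 30 min at 25 °C to remove endogenous opioids. Competition against [3H]DAGO 0.5 nM on 1 mg membrane protein in 50 mM Tris-HCl pH 7.4, 35 °C for 90 min. Nonspecific binding defined with 10 µM naloxone, 12 inhibitor concentrations. GF/B filtration and scintillation counting. Ki from competition curves, run in triplicate.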
In general terms: Displacement assays read how much labelled ligand stays bound in the presence of the test substance.

Data set [6] relates to Mus musculus. The data set is described as follows: Antinociceptive activity after subcutaneous administration in mice. The data set is classed as functional. Summed up:
(§2)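 Male CD-1 mice (25-30 g), peptide dissolved in sterile Ringer's solution and injected subcutaneously at 0.05 mL/10 g, 5-8 animals per dose. Hot plate at 55 °C, latency to back-paw licking or escape jump recorded. Cut-off 15 s. Mice not responding within 5 s before drug were excluded. Testing every 15 min for the first hour, then every 30 min. %MPE calculated. AD50 with 95% CL by Litchfield-Wilcox.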

The target of data set [7] is Delta-type opioid receptor (Mus musculus, UniProt P32300). Description: Displacement of [3H]NLT from Opioid receptor delta 1 of adult male mouse brain.
Delta-type opioid receptor, sequence (P32300 whole entry): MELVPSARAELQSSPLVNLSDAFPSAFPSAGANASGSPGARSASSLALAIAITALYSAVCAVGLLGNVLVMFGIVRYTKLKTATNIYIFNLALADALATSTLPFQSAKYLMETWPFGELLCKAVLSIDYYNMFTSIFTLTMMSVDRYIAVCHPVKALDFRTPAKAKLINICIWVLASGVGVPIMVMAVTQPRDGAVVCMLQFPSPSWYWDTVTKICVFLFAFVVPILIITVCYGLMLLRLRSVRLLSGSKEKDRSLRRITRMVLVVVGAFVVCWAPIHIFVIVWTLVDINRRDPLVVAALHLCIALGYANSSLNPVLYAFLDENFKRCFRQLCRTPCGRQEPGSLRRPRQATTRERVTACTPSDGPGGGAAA
Data set [8] relates to Mus musculus. Description: Antinociceptive activity after subcutaneous administration in mice was determined in analgesia hotplate test. The data set is classed as functional. In outline:
as §2

The test system of data set [9] is Mus musculus. The data set is described as follows: Antinociceptive activity after subcutaneous administration in mice; the highest dose tested, 100 uM/Kg, was unable to produce a significant analgesia. The data set is classed as functional, organism-based. Summed up:
as §2

Data set [10] relates to Mus musculus. Description: Antinociceptive activity after subcutaneous administration in mice. p<0.05 vs dermorphin. The data set is classed as functional. Summed up:
as §2

Mu-type opioid receptor, sequence (P42866 whole entry): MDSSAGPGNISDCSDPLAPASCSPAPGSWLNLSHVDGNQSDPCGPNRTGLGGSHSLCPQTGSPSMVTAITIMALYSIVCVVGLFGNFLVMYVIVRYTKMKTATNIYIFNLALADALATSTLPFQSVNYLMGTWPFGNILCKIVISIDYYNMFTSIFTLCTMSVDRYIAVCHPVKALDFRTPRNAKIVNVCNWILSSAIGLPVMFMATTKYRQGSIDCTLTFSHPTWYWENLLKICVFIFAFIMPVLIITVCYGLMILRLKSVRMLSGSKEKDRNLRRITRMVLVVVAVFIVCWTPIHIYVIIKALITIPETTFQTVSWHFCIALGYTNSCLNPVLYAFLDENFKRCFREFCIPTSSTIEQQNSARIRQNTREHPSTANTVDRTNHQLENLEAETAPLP

For the compound `C[C@@H](NC(=O)[C@@H](N)Cc1ccc(O)cc1)C(=O)N[C@@H](Cc1ccccc1)C(=O)NCC(=O)N[C@@H](Cc1ccc(O)cc1)C(=O)N1CCC[C@H]1C(=O)N[C@@H](CO)C(N)=O` [DERMORPHIN], the half-life in [1] was determined as 0.333 h; in data set [2] it was 0.167 h. In addition, the IC50 was found to be 1.5 nM in data set [3] and 19 nM in data set [4]. Besides, in data set [5], the affinity corresponds to a Ki of 1.1 nM. The same compound displayed an AD50 in [6] of 2.4 µM/kg.
For the compound `CC(=O)O[C@H]1[C@H](O)[C@@H](O)[C@@H](O)O[C@@H]1COC(=O)[C@H](CO)NC(=O)[C@@H]1CCCN1C(=O)[C@H](Cc1ccc(O)cc1)NC(=O)CNC(=O)[C@H](Cc1ccccc1)NC(=O)[C@@H](C)NC(=O)[C@@H](N)Cc1ccc(O)cc1`, the half-life is 1.5 h in data set [1] and 1 h in data set [2]. Further, the IC50 in data set [3] was found to be 8.2 nM; in data set [4] it was 18 nM. In data set [6], this compound gave an AD50 of 4.6 µM/kg.
`C[C@H](NC(=O)[C@@H]1CCCN1C(=O)[C@H](Cc1ccc(O)cc1)NC(=O)CNC(=O)[C@H](Cc1ccccc1)NC(=O)[C@@H](C)NC(=O)[C@@H](N)Cc1ccc(O)cc1)C(=O)OC[C@H]1O[C@H](O)[C@H](O)[C@@H](O)[C@H]1O`: the Ki was 2850 nM in [7] and 2.5 nM in [5]. Moreover, the 50% inhibitory concentration (IC50) in data set [3] was 4 nM; in data set [4], 55 nM. In addition, the AD50 in data set [8] was 1.1 µM/kg.
Take `CC(C)[C@H](NC(=O)[C@H](CC(=O)O)NC(=O)[C@H](Cc1ccccc1)NC(=O)[C@@H](C)NC(=O)[C@@H](N)Cc1ccc(O)cc1)C(=O)N[C@H](C(=O)N[C@@H](C)C(=O)O[C@H]1O[C@H](O)[C@H](O)[C@@H](O)[C@H]1O)C(C)C`: the Ki is 176 nM in [7] and 1590 nM in data set [5]. Also, the values for the IC50 in data set [3] and in [4] were > 2000 nM and 36 nM, respectively.
`CC(C)[C@H](NC(=O)[C@H](CC(=O)O)NC(=O)[C@H](Cc1ccccc1)NC(=O)[C@@H](C)NC(=O)[C@@H](N)Cc1ccc(O)cc1)C(=O)N[C@H](C(=O)N[C@H](C)C(=O)O[C@H]1O[C@H](O)[C@H](O)[C@@H](O)[C@H]1O)C(C)C` returned an AD50 in data set [8] of 19 µM/kg.
Consider `CC(C)[C@H](NC(=O)[C@H](CC(=O)O)NC(=O)[C@H](Cc1ccccc1)NC(=O)[C@@H](C)NC(=O)[C@@H](N)Cc1ccc(O)cc1)C(=O)N[C@H](C(=O)N[C@@H](CO)C(=O)OC[C@H]1O[C@H](O)[C@H](O)[C@@H](O)[C@@H]1O)C(C)C`, for which the half-life in data set [1] was > 4 h; in data set [2], 3 h. In addition, the Ki in data set [7] turned out to be 23 nM; in [5], 879 nM. Further, the IC50 was determined as 1600 nM in data set [3] and 3.1 nM in [4].
Consider `CC(C)[C@H](NC(=O)[C@H](CC(=O)O)NC(=O)[C@H](Cc1ccccc1)NC(=O)[C@@H](C)NC(=O)[C@@H](N)Cc1ccc(O)cc1)C(=O)N[C@H](C(=O)N[C@@H](C)C(N)=O)C(C)C`, for which the figures for the Ki in [7] and in [5] were 40 nM and 1900 nM, respectively. The IC50 in data set [3] was > 2000 nM; in data set [4], 6.9 nM.
On to `CC(C)[C@H](NC(=O)[C@H](CC(=O)O)NC(=O)[C@H](Cc1ccccc1)NC(=O)[C@@H](C)NC(=O)[C@@H](N)Cc1ccc(O)cc1)C(=O)N[C@H](C(=O)N[C@H](CO)C(=O)OC[C@H]1O[C@H](O)[C@H](O)[C@@H](O)[C@@H]1O)C(C)C`, for which, in data set [8], the AD50 came out at 44 µM/kg.
As for `CC(C)[C@H](NC(=O)[C@H](CC(=O)O)NC(=O)[C@H](Cc1ccccc1)NC(=O)[C@@H](C)NC(=O)[C@@H](N)Cc1ccc(O)cc1)C(=O)N[C@H](C(=O)N[C@@H](CO)C(N)=O)C(C)C`, the Ki stood at 30 nM in [7] and 1100 nM in data set [5]. Also, the IC50 in data set [3] came to 1400 nM; in [4], 4.3 nM.
As for `CC(=O)O[C@H]1[C@@H](OC(=O)[C@H](C)NC(=O)[C@@H](NC(=O)[C@@H](NC(=O)[C@H](CC(=O)O)NC(=O)[C@H](Cc2ccccc2)NC(=O)[C@@H](C)NC(=O)[C@@H](N)Cc2ccc(O)cc2)C(C)C)C(C)C)O[C@H](O)[C@H](O)[C@H]1O`, the values for the Ki in data set [7] and in data set [5] were 160 nM and 2830 nM, respectively. Besides, the half-maximal inhibitory concentration (IC50) was > 2000 nM in [3] and 43 nM in data set [4].
As for `CC(C)[C@H](NC(=O)[C@H](CC(=O)O)NC(=O)[C@H](Cc1ccccc1)NC(=O)[C@@H](C)NC(=O)[C@@H](N)Cc1ccc(O)cc1)C(=O)N[C@H](C(=O)NCC(N)=O)C(C)C` [DELTORPHIN C], the half-life stood at 4 h in data set [1] and 1.83 h in [2]. Further, the IC50 came to 1240 nM in [3] and 0.2 nM in data set [4]. The Ki in data set [5] came out at 1980 nM. Further, in data set [6], the AD50 stood at 87 µM/kg.
As to `C[C@@H](NC(=O)[C@@H](N)Cc1ccc(O)cc1)C(=O)N[C@@H](Cc1ccccc1)C(=O)NCC(=O)N[C@@H](Cc1ccc(O)cc1)C(=O)N1CCC[C@H]1C(=O)N[C@@H](CO)C(=O)OC[C@H]1O[C@H](O)[C@H](O)[C@@H](O)[C@@H]1O`, the half-life was 0.633 h in [1] and 0.5 h in data set [2]. The IC50 worked out at 3.5 nM in data set [3] and 40 nM in data set [4]. In [8], this compound gave an AD50 of 1.4 µM/kg.
On to `CC(C)[C@H](NC(=O)[C@H](CC(=O)O)NC(=O)[C@H](Cc1ccccc1)NC(=O)[C@@H](C)NC(=O)[C@@H](N)Cc1ccc(O)cc1)C(=O)N[C@H](C(=O)N[C@H](C)C(N)=O)C(C)C`, for which, in [9], the AD50 result was “inactive”.
Consider `C[C@@H](NC(=O)[C@@H](N)Cc1ccc(O)cc1)C(=O)N[C@@H](Cc1ccccc1)C(=O)NCC(=O)N[C@@H](Cc1ccc(O)cc1)C(=O)N1C[C@H](O)C[C@H]1C(=O)N[C@@H](CCCCN)C(N)=O`, for which the results for the half-life in data set [1] and in data set [2] were 0.5 h and 0.333 h, respectively. Also, the Ki in data set [7] was found to be 1410 nM; in data set [5], 0.5 nM. Also, the figures for the IC50 in [3] and in data set [4] were 2.1 nM and 35 nM, respectively. The compound further had an AD50 in data set [10] of 0.9 µM/kg.
In turn, `CC(=O)O[C@H]1[C@H](O)[C@@H](O)[C@@H](O)O[C@@H]1COC(=O)[C@@H](CO)NC(=O)[C@@H](NC(=O)[C@@H](NC(=O)[C@H](CC(=O)O)NC(=O)[C@H](Cc1ccccc1)NC(=O)[C@@H](C)NC(=O)[C@@H](N)Cc1ccc(O)cc1)C(C)C)C(C)C` yielded an AD50 in data set [6] of 70 µM/kg.
With `CC(=O)O[C@@H]1[C@H](O)[C@@H](O)[C@@H](O)O[C@@H]1COC(=O)[C@H](C)NC(=O)[C@@H]1CCCN1C(=O)[C@H](Cc1ccc(O)cc1)NC(=O)CNC(=O)[C@H](Cc1ccccc1)NC(=O)[C@@H](C)NC(=O)[C@@H](N)Cc1ccc(O)cc1`, the Ki in [7] is > 5000 nM; in data set [5], 11.2 nM. Further, the IC50 in data set [3] worked out at 6 nM; in [4] it was 65 nM. Also, in [6], the AD50 was found to be 6.6 µM/kg.
Turning to `CC(=O)O[C@H]1[C@H](O)[C@@H](O)[C@@H](O)O[C@@H]1COC(=O)[C@H](CO)NC(=O)[C@@H](NC(=O)[C@@H](NC(=O)[C@H](CC(=O)O)NC(=O)[C@H](Cc1ccccc1)NC(=O)[C@@H](C)NC(=O)[C@@H](N)Cc1ccc(O)cc1)C(C)C)C(C)C`, the values for the half-life in data set [1] and in data set [2] were > 4 h and 4 h, respectively. Also, the results for the Ki in [7] and in data set [5] were 28 nM and 1920 nM, respectively. In addition, the IC50 came to 1900 nM in data set [3] and 2.7 nM in data set [4].
In data set [8], `CC(=O)O[C@H]1[C@@H](OC(=O)[C@@H](C)NC(=O)[C@@H](NC(=O)[C@@H](NC(=O)[C@H](CC(=O)O)NC(=O)[C@H](Cc2ccccc2)NC(=O)[C@@H](C)NC(=O)[C@@H](N)Cc2ccc(O)cc2)C(C)C)C(C)C)O[C@H](O)[C@H](O)[C@H]1O` registered an AD50 of 61 µM/kg.
As to `C[C@H](NC(=O)[C@@H]1CCCN1C(=O)[C@H](Cc1ccc(O)cc1)NC(=O)CNC(=O)[C@H](Cc1ccccc1)NC(=O)[C@@H](C)NC(=O)[C@@H](N)Cc1ccc(O)cc1)C(N)=O`, the Ki is 1110 nM in data set [7] and 1.2 nM in data set [5]. Also, the IC50 in [3] was 1.6 nM; in [4], 24 nM.
